# Only a selection was taken, and hits are over-represented in it overall.
# CHOP inhibitor = CHOP inhibition in unfolded protein response. CHO-K1 CHOP-promoter luciferase, tunicamycin-induced, 15-18 h. inhibition, % at 10 µM. 220,000 tested, 3.8% active. AID 2732;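 active means compounds that reduced the stress-induced luciferase reporter signal by more than about 70% of percent inhibition, limit read from the data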;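 further: 0% = tunicamycin plus vehicle and 100% = wells without tunicamycin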
# UCH37 DUB inh = blocks the human deubiquitinase UCH37. AID 588478. inhibition, % (test concentration not listed). 330,000 tested, 0.33% active. purified proteasome/UCH37, Ub-AMC cleavage fluorescence. Q9Y5K5;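 active means mean inhibition over replicate wells above about 20%, limit read from the data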;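 further: 0% = compound-free wells with enzyme and 100% = wells lacking proteasome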
# Target sequence (Q9Y5K5 whole entry, looked up): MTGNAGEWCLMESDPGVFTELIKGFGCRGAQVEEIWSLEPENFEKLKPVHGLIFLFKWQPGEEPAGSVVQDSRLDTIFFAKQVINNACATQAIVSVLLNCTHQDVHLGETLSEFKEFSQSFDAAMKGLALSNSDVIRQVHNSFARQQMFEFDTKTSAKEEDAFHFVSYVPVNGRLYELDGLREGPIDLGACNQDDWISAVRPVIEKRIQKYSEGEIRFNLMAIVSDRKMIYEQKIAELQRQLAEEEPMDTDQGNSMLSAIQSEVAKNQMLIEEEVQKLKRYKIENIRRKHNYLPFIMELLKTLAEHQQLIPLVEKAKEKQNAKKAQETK
#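 system = Proteasome-associated human UCH37 deubiquitinase | amount = 0.15 nM proteasome as dispensed | medium = pH 7.4 Tris-HCl (50 mM) with ovalbumin, ATP-MgCl2, DTT | incubation = 30 min preincubation with enzyme, 25 min cleavage at room temperature | detection = AMC fluorescence 355/460 nm | read-out basis = percent inhibition | controls = no-proteasome and no-compound wells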
# CTSL1 counter = cathepsin L1 inhibition, PFM18AAP counter-screen. recombinant F. hepatica cathepsin L1, Z-Leu-Arg-MCA fluorescence. inhibition, % at 5.96 µM. 300,000 tested, 0.49% active;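 active means inhibition above the mean of all tested compounds plus 3 SD, set per screening campaign, cut at about 17% in these data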;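 further: 0% = plate median of test compound wells and 100% = 1 µM Z-Phe-Ala-diazomethylketone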
# UPR CHOP act = activators of apoptotic arm of unfolded protein response (CHOP). activation, % at 10 µM. 330,000 tested, 0.34% active. CHO-CHOP luciferase reporter, UPR activation, luminescence; percent of tunicamycin response over DMSO baseline;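 active means at 10 µM dose, activation of 40% or more, normalized to positive control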;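 further: 100% = tunicamycin at 10 µg/mL and 0% = DMSO alone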
#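 assay system = CHO CHOP reporter cells | amount = 500 CHO-CHOP cells per well | buffer or medium = F12 with 10% FBS | incubation = 16-18 h cell attachment, then 6 h compound exposure, 37 °C | detection = luminescence read with Steady-Glo | read-out = percent activation relative to tunicamycin control | controls = tunicamycin high control, DMSO low control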
# UPR XBP1 act = adaptive UPR (XBP1) activation | CHO-XBP1 luciferase reporter, IRE1-XBP1 UPR activation, luminescence; percent of tunicamycin response, DMSO as zero | activation, % at 20 µM | 330,000 tested, 0.33% active | AID 463104;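 active means versus positive control, 20 µM dose yields 30% or more activation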;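 further: 100% = tunicamycin at 10 µg/mL and 0% = DMSO only wells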
#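 assay system = CHO-XBP1 luciferase reporter cells | amount = 1000 cells/well | buffer or medium = F12 plus 10% FBS | compound dosing = single point, 20 µM final compound, 1% DMSO | incubation = 16-18 h cell attachment at 37 °C, then 6 h compound exposure | detection = Steady-Glo luminescence read | controls = tunicamycin 10 µg/mL and vehicle-only wells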
# CHOP inh conf = confirmation of CHOP induction inhibitors; shares compounds with CHOP inhibitor; CHO-CHOP promoter luciferase reporter, tunicamycin-induced, luminescence; inhibition, % at 10 µM; 2,100 tested, 45% active;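 active means mean of three repeat readings of reporter signal inhibition above a set limit, cut at about 70% in these data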;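 further: 0% = tunicamycin plus vehicle and 100% = wells lacking tunicamycin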
# Active calls of the source: *; . = no result given.
SMILES,CHOP inhibitor,UCH37 DUB inh,CTSL1 counter,UPR CHOP act,UPR XBP1 act,CHOP inh conf
CC(=NNC(=O)C1CC1)c1ccc(C(C)(C)C)cc1,.,1,.,.,.,.
COc1cc(C(=O)Nc2cccc(-c3nc4cc(C)ccc4o3)c2C)cc(OC)c1OC,108*,2,0,1,6,16
CC(C)(C)OC(=O)CNC(=O)c1[nH]cnc1C(=O)Nc1ccc(Cl)cc1,100*,1,6,-1,-1,77*
O=C(NC(c1ccc(Cl)cc1)c1cc(Cl)c2cccnc2c1O)c1cccnc1 (stereo unspecified),110*,2,1,.,.,38
COc1ccc(C(C[N+](=O)[O-])C2(c3ccc(OC)c(OC)c3)C(=O)c3ccccc3C2=O)cc1 (stereo unspecified),104*,.,1,.,.,-165
Cc1ccc(O)c(-c2cc(-c3ccccc3F)[nH]n2)c1,104*,-1,3,2,6,8
C=CCN=C1S/C(=C/c2ccc([N+](=O)[O-])cc2)C(=O)N1CC=C,-11,9,-2,0,3,.
S=C(Nc1ccc(Cl)c(Cl)c1)NC1CCN(Cc2ccccc2)CC1,105*,0,5,3,14,37
Cc1cc(C2=NNC(=NC3CC3)SC2)c(C)n1-c1ccccc1,106*,6,.,.,.,121*
CSc1ccc(C=NNC(=O)CN2CCN(Cc3ccccc3Cl)CC2)cc1,.,-9,.,.,.,.
Cc1ccc(C=NNC(=O)c2cncc(Br)c2)o1,.,9,.,.,.,.
CC(/C=C1\SC(=O)N(CC(=O)Nc2ccc(O)cc2)C1=O)=C\c1ccccc1,96*,.,5,0,3,-43
Oc1ccccc1C=Nn1c2ccccc2c2ccccc21,.,8,.,.,.,.
CN1C(=O)c2cccc(NCCCN3C(=O)c4ccccc4C3=O)c2C1=O,5,-32,-2,1,0,.
O=C(NCc1ccccc1)c1cc(-c2ccncc2)nc2ccc(S(=O)(=O)N3CCOCC3)cc12,103*,5,2,1,0,108*
O=C1c2ccccc2C(=O)C12OC2c1ccc(Cl)cc1 (stereo unspecified),109*,.,17*,103*,-4,-21
C=CCOC(=O)C1=C(C)NC(SCC(N)=O)=C(C#N)C1c1cccs1 (stereo unspecified),-2,-4,0,-1,-5,.
COc1cc(C)ccc1S(=O)(=O)N1CCN(C23CC4CC(CC(C4)C2)C3)CC1,105*,0,1,-1,0,12
CC1CCC2(CC1)NC(=O)N(NC(=O)c1cccs1)C2=O (stereo unspecified),.,-1,.,0,-1,.
CC(Cn1cnc([N+](=O)[O-])n1)=NNC(=O)c1cccc(F)c1,.,3,.,.,.,.
Cc1ncc(CO)c(C=NN=Cc2ccccc2O)c1O,.,4,.,.,.,.
O=C(Nc1ccc(C(O)(C(F)(F)F)C(F)(F)F)cc1)c1ccc(Cl)c([N+](=O)[O-])c1,107*,2,0,3,3,117*
Cc1ccc(S(=O)(=O)Oc2ccccc2C=NNc2ccc(C(=O)O)cc2)cc1,.,4,.,.,.,.
COc1ccc(Cn2c(C3CCCCC3)nc3c(c(=O)c4ccccc4n3C)c2=O)cc1,5,9,1,6,10,.
CC(C)(C)C1CCc2onc(C(=O)Nc3cccc(O)c3)c2C1 (stereo unspecified),109*,4,1,3,4,25
SMILES,CHOP inhibitor,UCH37 DUB inh,CTSL1 counter,UPR CHOP act,UPR XBP1 act,CHOP inh conf
Cc1nonc1C(=O)NN=Cc1ccc(O)cc1O,.,7,.,.,.,.
O=c1cc(-c2c(F)c(F)c(F)c(F)c2F)oc2c(F)c(F)c(F)c(F)c12,109*,.,1,-9,-5,124*
Cc1ccccc1NC(=O)COC(=O)/C=C/c1cn(-c2ccccc2)nc1-c1cccnc1,35,-38,-5,0,-3,.
CN(N=Cc1cccnc1)c1cnn(-c2ccc(F)c(Cl)c2)c(=O)c1Cl,.,-18,.,.,.,.
Cc1ccc(N2C(=NC(=O)c3ccccc3)SC3CS(=O)(=O)CC32)cc1 (stereo unspecified),.,1,2,-1,-5,.
CN1/C(=C\C(=O)C[n+]2cccc(Br)c2)C(C)(C)c2ccccc21,6,17,2,-2,-4,.
COC(=O)c1ccc2c(=O)n(NC(=O)C(c3ccccc3)c3ccccc3)c(=S)[nH]c2c1,102*,1,0,2,0,31
CC(C)(C)c1ccc(C(=O)Nc2ccc(CC(=O)O)cc2)o1,98*,3,-3,-9,-5,92*
CCCOc1ccc(C(=O)NN=Cc2c[nH]c3ccc(Br)cc23)cc1,.,-4,.,.,.,.
COC1(NC(=O)c2ccccc2)C(C)=CC(=O)C=C1C,-17,3,-4,0,1,.
O=C(Nc1ccccc1)C1=C(c2ccccc2)S(=O)(=O)CCS1(=O)=O,108*,-1,.,.,.,110*
Cc1ccc(CNC(=O)CSc2nc3n[nH]c(C)c3c(=N)n2-c2cccc(C)c2)cc1,66,-35,-1,-2,0,.
COc1ccc(-c2cc(C3CCN(Cc4cccc(C(F)(F)F)c4)CC3)[nH]n2)cc1,106*,5,3,-4,-1,104*
O=C(Nc1ccc(F)cc1)N(CCCN1CCOCC1)Cc1cc2cc3c(cc2[nH]c1=O)OCCO3,-15,-13,-1,-3,-3,.
Cc1ccc(C(=O)N/C(=C\c2ccc(Br)cc2)c2nc(=S)[nH][nH]2)cc1,108*,-3,7,0,-1,122*
CC(=O)OCCCNc1cc(Sc2nc3ccccc3s2)c2nonc2c1[N+](=O)[O-],109*,.,8,-10,-6,13
O=C(Nc1nnc(-c2ccccc2)s1)c1ccc(F)cc1,103*,-3,0,5,-1,36
Cc1sc(NC(=O)c2cccc([N+](=O)[O-])c2)c(C(N)=O)c1-c1ccc(C(C)(C)C)cc1,107*,4,-2,10,-1,139*
CC(=NNc1ccc(Cl)c(Cl)c1)c1ccc(-n2ccnc2)cc1,.,5,.,.,.,.
COc1cc(NC(=O)Cn2c(C)cc3ccccc3c2=O)cc(OC)c1OC,97*,0,2,-3,-4,20
O=C(N/N=C/c1cccc(O)c1)c1ccc(COc2ccc3c(c2)CCC3)o1,109*,.,-2,3,-2,-4
Cc1ccc(-c2cc(C(=O)NN=Cc3c(C)nn(C)c3C)c3ccccc3n2)c(C)c1,.,0,.,.,.,.
COc1cccc(C=NNC(=O)c2cccc([N+](=O)[O-])c2)c1OS(=O)(=O)c1ccccc1,.,1,.,.,.,.
Cc1ccc(C(=O)CC(=O)c2cc(Cl)ccc2O)cc1,102*,2,1,24,4,72*

# Assay outcomes from PubChem BioAssay.
